Active and inactive are the calls of the source. The rule behind the calls is not given here.
How the values were obtained:
[1] = molecular target: T1, Androgen receptor (Homo sapiens) (UniProt P10275); experiment: Displacement of fluormone-AL green from GST-tagged androgen receptor LBD (unknown origin) at 10 uM measured after 4 hrs by fluorescence polarization assay; settings: filed as antagonist
T1 sequence (whole entry): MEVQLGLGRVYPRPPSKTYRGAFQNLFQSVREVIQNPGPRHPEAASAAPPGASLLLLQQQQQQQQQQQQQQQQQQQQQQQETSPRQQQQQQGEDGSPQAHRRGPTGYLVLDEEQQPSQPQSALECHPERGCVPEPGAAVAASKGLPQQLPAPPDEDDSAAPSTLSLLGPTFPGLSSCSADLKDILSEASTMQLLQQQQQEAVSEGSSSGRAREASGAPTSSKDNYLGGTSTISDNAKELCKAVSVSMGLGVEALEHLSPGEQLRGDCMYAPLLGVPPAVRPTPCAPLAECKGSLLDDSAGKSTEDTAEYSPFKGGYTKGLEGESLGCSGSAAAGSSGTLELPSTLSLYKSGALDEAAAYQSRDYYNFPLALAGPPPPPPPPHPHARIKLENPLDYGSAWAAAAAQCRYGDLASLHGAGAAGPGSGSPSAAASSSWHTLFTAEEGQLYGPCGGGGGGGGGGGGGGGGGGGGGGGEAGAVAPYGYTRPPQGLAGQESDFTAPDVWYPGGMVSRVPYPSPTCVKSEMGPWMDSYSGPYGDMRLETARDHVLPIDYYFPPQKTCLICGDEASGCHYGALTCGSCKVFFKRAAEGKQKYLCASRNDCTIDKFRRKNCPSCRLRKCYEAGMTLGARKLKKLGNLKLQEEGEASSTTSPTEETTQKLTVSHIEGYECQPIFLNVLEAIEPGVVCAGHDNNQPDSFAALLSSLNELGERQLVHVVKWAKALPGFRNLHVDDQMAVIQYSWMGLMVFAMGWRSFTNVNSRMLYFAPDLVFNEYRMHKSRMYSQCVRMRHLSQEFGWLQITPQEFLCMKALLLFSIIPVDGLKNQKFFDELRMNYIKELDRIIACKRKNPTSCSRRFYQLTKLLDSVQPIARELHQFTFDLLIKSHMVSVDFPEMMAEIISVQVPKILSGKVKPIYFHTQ
Method in brief: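 PolarScreen AR competitor assay. Compound mixed with GST-tagged AR-LBD and Fluormone AL Green in AR Green assay buffer, incubated 4 h at room temperature protected from light. Fluorescence polarization (mP) measured.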

Androgen receptor [2] = molecular target: T2, Androgen receptor (Homo sapiens, UniProt P10275); type: cell-based, LNCaP
T2 sequence (P10275 whole entry): T1 sequence (whole entry)

LNCaP [3] = experiment: Effect on prostate specific antigen mRNA expression in human LNCaP cells at 0.1 to 10 uM measured after 48 hrs by SYBR green dye based qPCR analysis; type: functional, cell-based; settings: dose 0.1-10 µM
Method in brief: (§1)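 LNCaP cells kept in medium with 5% charcoal-stripped serum in six-well plates. Treated with DHT 5 nM plus compound at 0.1, 1 or 10 μM, or DMSO. mRNA extracted 48 h after treatment, reverse transcribed and quantified by qPCR.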

[4] = molecular target: T1, Androgen receptor (Homo sapiens); experiment: Antagonist activity at androgen receptor in human LNCaP cells assessed as reduction in DHT-induced TMPRSS2 mRNA expression after 48 hrs by SYBR green dye based qPCR analysis; type: cell-based; settings: filed as antagonist; method in brief: as §1
NIH3T3 = experiment: Cytotoxicity against mouse NIH/3T3 cells assessed as reduction in cell viability at 50 uM after 24 hrs by MTT assay; type: cell-based; settings: nih3t3, 24 h
LNCaP [5] = experiment: Antiproliferative activity against human LNCaP cells assessed as reduction in cell proliferation measured after 72 hrs by MTT assay; type: functional, cell-based
Method in brief: (§2)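 LNCaP, C4-2, PC3 and DU145 seeded in RPMI-1640 with 5% charcoal-stripped serum (LNCaP 3×10^3, the others 1.5×10^3 cells/well). After 24 h at 37 °C, treated with 5 nM DHT and serial compound dilutions for 72 h. MTT 4 h, formazan dissolved overnight in 10% SDS-0.1% HCl-PBS. A570 read with 650 nm reference.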

PC-3 = experiment: Antiproliferative activity against human PC-3 cells assessed as reduction in cell proliferation measured after 72 hrs by MTT assay; type: functional, cell-based; method in brief: as §2
DU-145 = experiment: Antiproliferative activity against human DU-145 cells assessed as reduction in cell proliferation measured after 72 hrs by MTT assay; type: functional, cell-based; method in brief: as §2
LNCaP C4-2 = experiment: Antiproliferative activity against human LNCaP C4-2 cells assessed as reduction in cell proliferation measured after 72 hrs by MTT assay; type: functional, cell-based; method in brief: as §2
[6] = molecular target: T3, Prostate-specific antigen (Homo sapiens, UniProt P07288); experiment: Inhibition of prostate specific antigen in human LNCaP cells; type: cell-based
T3 sequence (P07288 whole entry): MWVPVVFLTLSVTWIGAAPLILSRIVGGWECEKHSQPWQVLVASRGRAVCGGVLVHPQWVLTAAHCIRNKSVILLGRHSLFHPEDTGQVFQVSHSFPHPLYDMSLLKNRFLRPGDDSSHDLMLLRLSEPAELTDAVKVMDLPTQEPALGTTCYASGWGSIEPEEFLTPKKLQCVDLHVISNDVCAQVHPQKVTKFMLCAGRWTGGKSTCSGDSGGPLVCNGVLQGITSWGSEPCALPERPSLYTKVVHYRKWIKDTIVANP

[7] = molecular target: T1, Androgen receptor (Homo sapiens); experiment: Antagonist activity at androgen receptor in human LNCaP cells transfected with ARR2 PB-eGFP assessed as inhibition of DHT-induced transcriptional activity at 10 uM measured after 3 days by fluorescence assay relative to control; type: cell-based; settings: filed as antagonist, time 3.0 day
Method in brief: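 LNCaP-ARR2PB-eGFP reporter cells in RPMI-1640 starved 5 days in 5% charcoal-stripped serum. Seeded at 3.5×10^4 cells/well, 24 h at 37 °C, 5% CO2. Co-treated with 5 nM DHT and compound at 10 µM (screen) or 0–50 µM. Fluorescence read after 3 days (ex 485, em 535 nm).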

Androgen receptor [8] = molecular target: T2, Androgen receptor; experiment: Displacement of fluormone-AL green from GST-tagged androgen receptor LBD (unknown origin) measured after 4 hrs by fluorescence polarization assay

| Compound | inhibition [1] | IC50 (Androgen receptor [2]) | Activity (PC-3) | Activity (DU-145) | Activity (LNCaP C4-2) | also measured |
| --- | --- | --- | --- | --- | --- | --- |
| Brc1ccc(C2Nc3ccc4ccccc4c3C3C=CCC32)cc1 (stereo unspecified) | Active | 0.15 µM | Active | Active | Active | Activity (LNCaP [3]): Active; Activity [4]: Dose-dependent effect; Activity (NIH3T3): Non-Toxic; Activity (LNCaP [5]): Active |
| c1ccc(C2Nc3ccc4ccccc4c3C3C4CCC(C4)C23)cc1 (stereo unspecified) | – | 5.6 µM | – | – | – | – |
| Fc1ccccc1C1Nc2ccc3ccccc3c2C2C=CCC21 (stereo unspecified) | Active | 0.22 µM | – | – | – | – |
| Clc1ccc(C2Nc3ccc4ccccc4c3C3C4CCC(C4)C23)cc1 (stereo unspecified) | – | 7.45 µM | – | – | – | – |
| Clc1ccc(C2Nc3ccc4ccccc4c3C3C=CCC32)cc1 (stereo unspecified) | Active | 1.92 µM | – | – | – | – |
| CCOC(=O)C1Nc2ccc3ccccc3c2C2C=CCC12 (stereo unspecified) | Active | 0.82 µM | – | – | – | – |
| Clc1ccc(C2Nc3ccc4ccccc4c3C3OCCCC23)c(Cl)c1 (stereo unspecified) | – | 20.4 µM | – | – | – | – |
| CNC(=O)c1ccc(N2C(=S)N(c3ccc(C#N)c(C(F)(F)F)c3)C(=O)C2(C)C)cc1F [ENZALUTAMIDE] | – | – | Active | Active | Active | IC50 [6]: 0.13 µM; Activity (LNCaP [5]): Active |
| Clc1ccccc1C1Nc2ccc3ccccc3c2C2C=CCC21 (stereo unspecified) | Active | 2.4 µM | Active | Active | Active | inhibition [7]: > 50%; IC50 (Androgen receptor [8]): 4.02 µM; Activity (NIH3T3): Non-Toxic |
